The target of data set [1] is T1, Bromodomain-containing protein 4 (Homo sapiens, UniProt O60885). Nature of the data set: Inhibition of FAM-labeled ZBA248 binding to recombinant human N-terminal His6-tagged BRD4 bromodomain 1 (44 to 168 residues) expressed in Rosetta2 DE3 cells after 30 mins by Flourescence polarization assay. The class given is biochemical.
Data set [2] has as its target T1, Bromodomain-containing protein 4. As to the kind of experiment: Inhibition of FAM-labeled ZBA248 binding to recombinant human N-terminal His6-tagged BRD4 bromodomain 2 (333 to 460 residues) expressed in Rosetta2 DE3 cells after 30 mins by Flourescence polarization assay. Format: biochemical.
The next data set has as its system MOLM-13. Nature of the data set: Growth inhibition of human MOLM13 cells after 4 days by WST-8 assay. Format: functional, cell-based. The conditions noted are these: MOLM-13, 96 h. The essentials:
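MOLM-13 leukemia cells were seeded at 10,000 cells/well and exposed to serially diluted compound for 4 days. Signal was normalized to DMSO controls, and IC50 was fitted by nonlinear regression.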

The test system of another data set is MV4-11. As to the kind of experiment: Growth inhibition of human MV4-11 cells after 4 days by WST-8 assay. Format: functional, cell-based. Particulars: MV4-11, 96 h.
Data set [3] can be described thus: Half life in Sprague-Dawley rat liver microsomes at 1 uM by LC/MS method. Format: ADME, microsome.
A short description of data set [4]: Half life in human liver microsomes at 1 uM by LC/MS method. The class given is ADME, microsome.
Data set [5] can be described thus: Half life in CD1 mouse liver microsomes at 1 uM by LC/MS method. Format: ADME, microsome.

Consider 28 compounds from ChEMBL document CHEMBL4184143 (J Med Chem, 2017).

Take `COc1cc2c(cc1-c1c(C)noc1C)[nH]c1ncnc(-c3c[nH]c4cnccc34)c12`: the concentration for half-maximal inhibition (IC50) in data set [1] came to 0.0116 µM; in data set [2] it was 0.0227 µM; in the data set on MOLM-13 it was 0.489 µM; in the data set on MV4-11, 0.19 µM. The inhibitory constant (Ki) in data set [1] was 0.007 µM; in data set [2], 0.0071 µM.

For `COc1cc2c(cc1-c1c(C)noc1C)[nH]c1ncnc(-c3c(C)nn(C)c3C)c12`, the concentration for half-maximal inhibition (IC50) in data set [1] worked out at 0.0409 µM; in data set [2], 0.0897 µM; in the data set on MOLM-13, 0.193 µM; in the data set with MV4-11, 0.095 µM. Further, the inhibitory constant (Ki) stood at 0.0185 µM in data set [1] and 0.0312 µM in data set [2].

`COc1cc2c(cc1-c1c(C)noc1C)[nH]c1nc(C)nc(-c3cc(C(F)(F)F)nc4ccccc34)c12`: the IC50 turned out to be 0.393 µM in data set [1], 0.0927 µM in data set [2], 0.971 µM in the data set with MOLM-13 and 0.077 µM in the data set on MV4-11. Also, the figures for the Ki in data set [1] and in data set [2] were 0.122 µM and 0.0269 µM, respectively.

`COc1cc2c(cc1-c1c(C)noc1C)[nH]c1ncnc(-c3c(C)[nH]c4cnccc34)c12`: the IC50 in data set [1] is 0.0108 µM; in data set [2], 0.0259 µM; in the data set on MOLM-13 it was 0.127 µM; in the data set with MV4-11, 0.013 µM. Further, the inhibition constant Ki in data set [1] amounted to 0.0042 µM; in data set [2] it was 0.0091 µM.

In the case of `COc1cc2c(cc1-c1c(C)noc1C)[nH]c1nc(C)nc(-c3cccc4cnccc34)c12`, the IC50 in data set [1] stood at 0.451 µM; in data set [2], 0.436 µM; in the data set with MOLM-13 it was 0.656 µM; in the data set on MV4-11 it was 0.295 µM. For the same compound, the figures for the inhibitory constant (Ki) in data set [1] and in data set [2] were 0.139 µM and 0.146 µM, respectively.

Consider `COc1cc2c(cc1-c1c(C)noc1C)[nH]c1ncnc(-c3nn(C)c4ccccc34)c12`, for which the half-maximal inhibitory concentration (IC50) is 0.147 µM in data set [1], 0.0749 µM in data set [2], above 10 µM in the data set on MOLM-13 and above 10 µM in the data set on MV4-11. Further, the inhibition constant (Ki) in data set [1] stood at 0.0851 µM; in data set [2] it was 0.0225 µM.

With `COc1cc2c(cc1-c1c(C)noc1C)[nH]c1nc(C)nc(-c3c(C)[nH]c4ccccc34)c12`, the concentration for half-maximal inhibition (IC50) in data set [1] was 0.0061 µM; in data set [2], 0.0019 µM; in the data set with MOLM-13, 0.02 µM; in the data set on MV4-11 it was 0.002 µM. Besides, the values for the inhibition constant Ki in data set [1] and in data set [2] were 0.0008 µM and below 0.0005 µM, respectively. For the same compound, the t1/2 is above 1 h in data set [3], 0.15 h in data set [4] and above 1 h in data set [5].

In the case of `COc1cc2c(cc1-c1c(C)noc1C)[nH]c1ncnc(-n3nnc4ccccc43)c12`, the concentration for half-maximal inhibition (IC50) in data set [1] was above 1 µM; in data set [2], above 1 µM; with MOLM-13, above 10 µM; with MV4-11, above 10 µM. The inhibitory constant (Ki) in data set [1] and in data set [2] was above 1 µM throughout.

As to `COc1cc2c(cc1-c1c(C)noc1C)[nH]c1ncnc(-c3ccoc3)c12`, the concentration for half-maximal inhibition (IC50) in data set [1] was 0.155 µM; in data set [2], 0.18 µM; in the data set with MOLM-13 it was above 10 µM; in the data set with MV4-11, 2.86 µM. Also, the Ki in data set [1] was 0.0443 µM; in data set [2] it was 0.0564 µM.

On to `COc1cc2c(cc1-c1c(C)noc1C)[nH]c1nc(C)nc(-c3cnc4ccccc4c3)c12`, for which the IC50 in data set [1] came out at 0.397 µM; in data set [2], 0.128 µM; in the data set with MOLM-13, 0.716 µM; in the data set on MV4-11, 0.423 µM. In addition, the Ki came to 0.136 µM in data set [1] and 0.0426 µM in data set [2].

On to `COc1cc2c(cc1-c1c(C)noc1C)[nH]c1ncnc(-c3c[nH]c4ccccc34)c12`, for which the concentration for half-maximal inhibition (IC50) is 0.0203 µM in data set [1], 0.0055 µM in data set [2], 0.205 µM with MOLM-13 and 0.057 µM in the data set on MV4-11. For the same compound, the Ki came out at 0.0049 µM in data set [1] and 0.0011 µM in data set [2].

`COc1cc2c(cc1-c1c(C)noc1C)[nH]c1nc(C)nc(-c3cc(C)nc4ccccc34)c12`: the half-maximal inhibitory concentration (IC50) in data set [1] was 0.0197 µM; in data set [2] it was 0.0052 µM; in the data set with MOLM-13, 0.069 µM; with MV4-11, 0.017 µM. Besides, the Ki turned out to be 0.0057 µM in data set [1] and 0.0016 µM in data set [2]. For the same compound, the t1/2 in data set [3], in data set [4] and in data set [5] was above 1 h in each case.

For the compound `COc1cc2c(cc1-c1c(C)noc1C)[nH]c1nc(C)nc(-c3cccc4cccnc34)c12`, the results for the IC50 (in data set [1]; in data set [2]; in the data set on MV4-11) were 0.412 µM, 0.193 µM and 0.334 µM, respectively. For the same compound, the Ki in data set [1] turned out to be 0.129 µM; in data set [2] it was 0.0582 µM.

As to `COc1cc2c(cc1-c1c(C)noc1C)[nH]c1ncnc(-c3c(C)noc3C)c12`, the half-inhibitory concentration (IC50) in data set [1] was 0.102 µM; in data set [2], 0.164 µM; with MOLM-13, 0.709 µM; in the data set on MV4-11, 0.182 µM. Also, the values for the inhibition constant Ki in data set [1] and in data set [2] were 0.0412 µM and 0.0687 µM, respectively.

Regarding `COc1cc2c(cc1-c1c(C)noc1C)[nH]c1ncnc(-c3cc[nH]c3)c12`, the IC50 came to 0.165 µM in data set [1], 0.108 µM in data set [2], 0.612 µM in the data set with MOLM-13 and 0.253 µM with MV4-11. In addition, the Ki was determined as 0.0519 µM in data set [1] and 0.0306 µM in data set [2].

In the case of `COc1cc2c(cc1-c1c(C)noc1C)[nH]c1ncnc(-c3cnn4ccccc34)c12`, the IC50 amounted to 0.0487 µM in data set [1], 0.0265 µM in data set [2], 0.139 µM in the data set on MOLM-13 and 0.013 µM in the data set on MV4-11. The Ki in data set [1] came out at 0.028 µM; in data set [2] it was 0.0065 µM.

As to `COc1cc2c(cc1-c1c(C)noc1C)[nH]c1ncnc(-c3cn[nH]c3)c12`, in data set [1], the IC50 came out at 0.393 µM and the inhibitory constant (Ki) was determined as 0.131 µM. Moreover, in data set [2], the concentration for half-maximal inhibition (IC50) was determined as 0.199 µM and the Ki was 0.057 µM.

In the case of `COc1cc2c(cc1-c1c(C)noc1C)[nH]c1nc(C)nc(-c3cccc4ncccc34)c12`, the half-inhibitory concentration (IC50) amounted to 0.0309 µM in data set [1], 0.0155 µM in data set [2], 0.076 µM in the data set on MOLM-13 and 0.028 µM in the data set with MV4-11. Further, the Ki in data set [1] came out at 0.0101 µM; in data set [2], 0.0031 µM.

In the case of `COc1cc(-c2nc(C)nc3[nH]c4cc(-c5c(C)noc5C)c(OC)cc4c23)c2ccccc2n1`, the IC50 in data set [1] was 0.0731 µM; in data set [2], 0.0146 µM; in the data set on MOLM-13, 0.243 µM; in the data set with MV4-11, 0.069 µM. The Ki in data set [1] worked out at 0.0318 µM; in data set [2], 0.0042 µM.

Regarding `COc1cc2c(cc1-c1c(C)noc1C)[nH]c1ncnc(-n3cnc4ccccc43)c12`, the concentration for half-maximal inhibition (IC50) in data set [1] came out at 0.0294 µM; in data set [2] it was 0.0094 µM; with MOLM-13, 0.262 µM; with MV4-11, 0.015 µM. Moreover, the Ki in data set [1] came out at 0.0099 µM; in data set [2] it was 0.0028 µM.

Take `COc1cc2c(cc1-c1c(C)noc1C)[nH]c1nc(C)nc(-c3cccc4ccncc34)c12`: the half-inhibitory concentration (IC50) in data set [1] was 0.316 µM; in data set [2], 0.167 µM; with MOLM-13, 1.14 µM; with MV4-11, above 1 µM. Moreover, the Ki in data set [1] came to 0.0786 µM; in data set [2], 0.0523 µM.

`COc1cc2c(cc1-c1c(C)noc1C)[nH]c1ncnc(-c3cnoc3)c12`: in data set [1], the IC50 stood at 2.06 µM and the Ki is 0.655 µM. Besides, in data set [2], the 50% inhibitory concentration (IC50) was found to be 1.88 µM and the Ki worked out at 0.641 µM.

As for `COc1cc2c(cc1-c1c(C)noc1C)[nH]c1ncnc(-c3c(C)n[nH]c3C)c12`, the half-maximal inhibitory concentration (IC50) amounted to 0.0517 µM in data set [1], 0.0635 µM in data set [2], 0.233 µM in the data set with MOLM-13 and 0.099 µM in the data set with MV4-11. Besides, the inhibition constant Ki in data set [1] worked out at 0.0197 µM; in data set [2], 0.0202 µM.

Consider `COc1cc2c(cc1-c1c(C)noc1C)[nH]c1ncnc(-n3ccnc3)c12`, for which the IC50 in data set [1] was determined as 1.46 µM; in data set [2], 1.14 µM; in the data set on MOLM-13 it was 9.27 µM; in the data set on MV4-11, 1.06 µM. For the same compound, the inhibition constant Ki was 0.456 µM in data set [1] and 0.335 µM in data set [2].

Regarding `COc1cc2c(cc1-c1c(C)noc1C)[nH]c1ncnc(N[C@H](C)c3ccccn3)c12`, the results for the concentration for half-maximal inhibition (IC50) in data set [1] and in data set [2] were 0.0392 µM and 0.0264 µM, respectively. In addition, the Ki stood at 0.012 µM in data set [1] and 0.0104 µM in data set [2].

As to `COc1cc2c(cc1-c1c(C)noc1C)[nH]c1ncnc(Cl)c12`, in data set [1], the IC50 came out at 1.13 µM and the Ki was 0.387 µM. Further, in data set [2], the half-maximal inhibitory concentration (IC50) turned out to be 1.76 µM and the inhibitory constant (Ki) was 0.476 µM.

Turning to `COc1cc2c(cc1-c1c(C)noc1C)[nH]c1nc(C)nc(-c3cncc4ccccc34)c12`, the 50% inhibitory concentration (IC50) in data set [1] came to 0.0356 µM; in data set [2] it was 0.0127 µM; in the data set on MOLM-13, 0.124 µM; in the data set with MV4-11, 0.047 µM. The figures for the Ki in data set [1] and in data set [2] were 0.0095 µM and 0.0038 µM, respectively.

For `COc1cc2c(cc1-c1c(C)noc1C)[nH]c1ncnc(-c3c(C)oc4ccccc34)c12`, the IC50 in data set [1] turned out to be 0.0324 µM; in data set [2] it was 0.0122 µM; in the data set on MOLM-13 it was 0.38 µM; with MV4-11 it was 0.029 µM. Further, the inhibition constant (Ki) worked out at 0.0093 µM in data set [1] and 0.0028 µM in data set [2].
